From PubChem
Hits are enriched below; roughly 3.5% of the tested compounds scored in any of these assays.
RGS4 inh = human RGS4 inhibition. P49798. HEK293 M3R/RGS4 inducible, Fluo-4 calcium flux; hits give high values; triggered by carbachol at its EC20. B-score at 10 µM. 0.45% of 310,000 active. AID 463165;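 active means B-score, a plate-corrected calcium signal, over three deviations above library mean, with baseline fluorescence within five deviations of library mean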;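 further: RGS4 expression induced by doxycycline in cells with stable M3 receptor; B-score is computed from the integrated fluorescence ratio over baseline after carbachol; higher B-score means a larger calcium signal and so more RGS4 inhibition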
Target sequence (P49798 whole entry, looked up): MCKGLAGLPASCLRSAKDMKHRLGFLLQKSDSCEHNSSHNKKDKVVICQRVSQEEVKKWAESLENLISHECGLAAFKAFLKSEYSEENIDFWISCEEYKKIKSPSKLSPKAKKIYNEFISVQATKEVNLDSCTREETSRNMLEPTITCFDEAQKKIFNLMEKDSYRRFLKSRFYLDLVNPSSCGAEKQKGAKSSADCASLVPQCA
MrgX1 antag = human MrgX1 receptor antagonism, primary screen; Q96LB2; MRGX1-HEK293 calcium flux, Fluo-4, BAM8-22 antagonism; hits give low values; B-score at 10 µM; 1.3% of 310,000 active; AID 588676;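 active means calcium-response B-score plate-corrected more than 3 library SD below zero, starting fluorescence within 5 deviations, no agonist response on first addition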;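 further: peak minus trough fluorescence over baseline after final BAM8-22 challenge near maximal dose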
Target sequence (Q96LB2 whole entry, looked up): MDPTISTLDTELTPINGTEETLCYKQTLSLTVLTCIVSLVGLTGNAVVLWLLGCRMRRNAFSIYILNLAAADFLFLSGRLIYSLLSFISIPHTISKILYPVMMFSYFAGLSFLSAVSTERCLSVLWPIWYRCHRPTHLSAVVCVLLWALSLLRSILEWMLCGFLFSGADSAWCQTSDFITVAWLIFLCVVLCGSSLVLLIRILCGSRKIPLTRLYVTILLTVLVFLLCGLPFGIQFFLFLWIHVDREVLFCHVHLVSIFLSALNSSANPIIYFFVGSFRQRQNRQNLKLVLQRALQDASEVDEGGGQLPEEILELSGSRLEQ
MrgX1 allo act = human MrgX1 positive allosteric modulation, primary screen; Q96LB2; MrgX1-HEK293, Fluo-4 calcium flux, FDSS; hits give high values; B-score at 10 µM; 0.63% of 310,000 active;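 active means plate-corrected calcium response at least 3 library SD above typical, normal starting fluorescence, not activating the receptor alone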;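 further: compound read alongside a low EC10 to EC30 dose of BAM8-22 agonist; peak minus trough fluorescence over baseline measured at the second addition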
MrgX1 agonist = activates human MrgX1 receptor signaling. Q96LB2. 0.44% of 310,000 active. B-score at 10 µM. MrgX1-HEK293 cells, Fluo-4 calcium fluorescence, agonist mode; hits give high values;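 active means calcium response B-score plate-corrected fluorescence ratio at least 3 library SD, with starting fluorescence B-score inside 5 SD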
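Material – MrgX1-expressing HEK293 cells · Input – 15,000 cells seeded per well · Dosing – compound as first of three additions · Times – overnight seeding, then 1 h dark dye loading · Measured by – kinetic Fluo-4 NW fluorescence of intracellular calcium · Read-out – B-scored fluorescence response ratio · Benchmarks – positive and negative control wells on each plate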
RGS4 pot = RGS4 potentiation or activation. HEK293 M3R/inducible RGS4, carbachol calcium flux Fluo4; hits give low values. B-score at 10 µM. 0.92% of 310,000 active;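 active means B-score of the integrated calcium signal more than 4 SD below the library mean, with starting fluorescence not abnormally high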;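 further: negative B-score means reduced calcium response which marks RGS4 activation or potentiation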
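Assay system: HEK293 FlpIn-TREx cells, stable M3R, doxycycline-inducible RGS4 / Probe or stimulus: carbachol, ECmax concentration / Times: overnight RGS4 induction, 30 min dye load 37 °C, 20 min compound RT / Signal: kinetic calcium fluorescence imaging with Fluo4-AM dye, 2 µM / Measure: Agonist-evoked peak-minus-minimum fluorescence over baseline, integrated ratio, B score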
The depositor's hits bear a star; i = inactive; · = no result given.

SMILES | RGS4 inh | MrgX1 antag | MrgX1 allo act | MrgX1 agonist | RGS4 pot
Cc1ccc(CCNC(=O)c2nnn(-c3cccc(C)c3)c2N)cc1 | i | i | i | i | i
NC(=O)c1ccc(NC(=O)CCN=C2NS(=O)(=O)c3ccccc32)cc1 | i | i | i | i | i
COc1ccc(Cc2noc(CN(C)CC(O)c3ccccc3)n2)cc1OC (stereo not drawn) | i | -5.2* | i | i | i
Cc1ccc(C(=O)N/C(=C\c2ccc(-c3ccc([N+](=O)[O-])cc3)o2)C(=O)NC2CCS(=O)(=O)C2)cc1 (stereo not drawn) | i | -4.9* | i | i | i
CCN(CC(=O)Nc1ccc(NC(C)=O)cc1)C(=O)c1ccccc1SCc1c(C)noc1C | i | i | i | i | i
O=C(NC(=S)NC1CC1)c1cccnc1 | i | -4.7* | i | i | i
CN(c1ccc(C(=O)NCCc2ccccc2)cc1)S(C)(=O)=O | i | i | i | i | i
NCC/C=C1/c2ccccc2CSc2ccccc21 | i | i | i | i | -7*
C/C(=N\Nc1cc(C(F)(F)F)ccc1Cl)c1ccncc1 | i | i | i | i | -7.6*
CCOC(=O)c1c(N2C(=O)Nc3cc(Cl)c(Cl)cc3N2O)sc2c1CCCCC2 | · | i | i | 50* | ·
Cc1nc2ncnn2c(C)c1Cc1ccc(Cl)cc1F | i | i | i | i | i
CC(=O)NC1C(=O)N=C(SCC(=O)Nc2ccc(C(F)(F)F)cc2Cl)NC1=O (stereo not drawn) | i | i | i | i | i
Cc1cc(C)n2nc(C(=O)OCC(=O)c3c[nH]c4ccccc34)nc2n1 | i | -5.5* | i | i | i
Cc1cc(NC(=O)CCC(=O)N(CC(=O)NC2CCCC2)c2ccc(Cl)cc2)no1 | i | i | i | i | i
Cc1cccc(C)c1NS(=O)(=O)c1c(C(=O)N2CCCCC2)c(C)n(C)c1C | i | i | i | i | i
COc1ccccc1C(C)Nc1nc(-c2cccnc2)nc2ccccc12 (stereo not drawn) | i | i | i | i | -7.1*
CCCn1c(C(=O)OC)cc2c1ccn2-c1ccc(F)cc1 | i | i | i | i | i
O=C(Nc1ccc(Cl)cc1)C1C2C=CC3(O2)C1C(=O)N(CCN1CCCCC1)C3C(=O)NC1CCCCC1 (stereo not drawn) | i | i | i | i | i
CCNC(=S)Nc1cccc(S(=O)(=O)NC2=NCCC2)c1 | i | i | i | i | i
Cc1ccc(/C=N/NC(=O)c2cccc(S(=O)(=O)Nc3ccccc3Cl)c2)o1 | i | i | 13* | i | i
CC(C)(C)c1cc(C(=O)NNC(=O)Nc2ccccc2)n(Cc2ccccc2)n1 | i | -4.9* | i | i | i
Nc1nc(CSc2ccccn2)nc(Nc2ccccc2)n1 | i | i | i | i | i
C/C(=N\NC(=O)c1cc(C)nc2ccccc12)c1cccc(Cl)c1 | i | i | i | i | i
CCN(CC)S(=O)(=O)c1cccc(NC(=O)CCNC(=O)NC23CC4CC(CC(C4)C2)C3)c1 | i | i | i | i | i
CCC(=NCc1ccc(Cl)c(Cl)c1)c1nc(-c2ccco2)oc1O | i | i | i | i | -7.1*
SMILES | RGS4 inh | MrgX1 antag | MrgX1 allo act | MrgX1 agonist | RGS4 pot
COc1cccc(/C=N/Nc2nc(N3CCCC3)nc(N3CCCC3)n2)c1O | i | i | i | i | -7.7*
Cc1nc2ccccc2c2oc(C(=O)N3CCN(c4ccc([N+](=O)[O-])cc4)CC3)cc12 | i | i | 6.6* | i | i
Nc1ccccc1Oc1c(F)c(F)c(Oc2ccccc2N)c(F)c1F | i | i | i | i | i
CCC(C)c1ccc(NC(=O)c2c([N+](=O)[O-])cnn2CC)cc1 (stereo not drawn) | i | i | i | i | i
CC1=NN(c2ccc(C)cc2)C(=O)/C1=C\c1ccc(Br)s1 | i | -6.5* | i | i | i
COc1ccc(C2=NOC3(CC(=O)N(c4ccc5ccccc5c4)C3=O)C2)c(OC)c1 (stereo not drawn) | i | i | i | i | i
Cc1cccc(CNC(=O)c2ccc(NC(=O)C3=CSCCO3)cc2)c1 | i | i | i | i | i
COc1cc(C(=O)O)ccc1OCc1c(C)noc1C | i | i | i | i | i
CCOc1ccc(N(CC(=O)NN=C2CCCC2)S(C)(=O)=O)cc1 | i | i | i | i | i
COc1ccc(OCC(=O)NNC(=O)c2cccs2)cc1 | i | i | i | i | i
O=C(CN1CCCCCC1)NC(c1ccccc1)c1ccccc1 | i | i | i | i | i
O=C(c1cccn2c(=O)c3ccccc3nc12)N1CCN(Cc2ccc3c(c2)OCO3)CC1 | i | i | i | i | i
O=C(O)c1ccc(NC(=O)c2ccccc2NC(=O)c2ccccc2Cl)cc1 | i | i | i | i | i
Cc1ccc(S(=O)(=O)N(CC(=O)c2ccccc2)C(=O)N2CCN(C)CC2)cc1 | i | · | · | · | i
COc1ccc(-c2c(NC(=O)c3ccco3)n(C)c3ccccc3c2=O)cc1 | i | i | i | i | i
COc1ccc(OC)c(C(=O)Nc2c(O)ccc3ccccc23)c1 | i | i | i | i | i
CCN(CC)C(=O)c1c2c(nc3ccccc13)-c1ccccc1CC2 | i | i | i | i | -7*
O=C(Nc1ccccc1)N(Cc1ccccc1)Cc1ccccc1 | i | i | i | i | i
COc1ccc(OCc2cc(C(=O)NCCN3CCCc4ccccc43)no2)c(Cl)c1 | i | i | i | i | -7.5*
COCCn1c(Cc2ccccc2)nnc1SCC(=O)N1CCCCC1C (stereo not drawn) | i | -8.2* | i | i | i
Cc1c(Br)c([N+](=O)[O-])nn1CC(=O)NCc1cccs1 | i | -4.8* | i | i | i
CC(OC(=O)c1ccccc1Br)C(=O)Nc1nc(-c2cccc([N+](=O)[O-])c2)cs1 (stereo not drawn) | i | -5.5* | i | i | i
Cc1ccc(C(C)NC(=O)c2cc3cc(Br)ccc3oc2=N)cc1 (stereo not drawn) | i | i | i | i | -9.2*
CCOc1ccc(C(C)=O)cc1CN1C(=O)NC(C)(C2CC2)C1=O (stereo not drawn) | i | i | i | i | i
O=C(CC1Sc2ccccc2NC1=O)Nc1ccccc1[N+](=O)[O-] (stereo not drawn) | i | -6.7* | i | i | i
Nn1c(-c2cccs2)nc2sc3c(c2c1=O)CCCC3 | i | i | i | i | i
